Experimental data collected from several papers.
Protocols differ between the studies behind these lines. In brackets after ≈: the same amount, converted by molar mass.

| SMILES | test | system | setting | measurement | result |
| --- | --- | --- | --- | --- | --- |
| CC(C)C[C@H](NC(=O)[C@@H]1COCCCCCC(=O)NCC(=O)N2CCC[C@H]2C(=O)N1)C(=O)[C@@]1(C)CO1 | – | Caco-2 | 10 µM, 2 h, pH 7.4 | Papp B→A | 7.25 ×10⁻⁶ cm/s |
| Cn1nc2c(=O)n(C3CC3)ncc2c1[C@](O)(c1ccc(C(F)(F)F)c(Cl)c1)C(F)(F)F | nephelometry | aqueous buffer | 30 min, pH 6.5 | kinetic solubility | 5 to 10 µM (≈ 2.33 to 4.67 µg/mL) |
| C[C@H]1COC2=C1C(=O)C(=O)c1c2ccc2c1CCCC2(C)C | – | PBS | 24 h, pH 4, 25 °C | thermodynamic solubility | 15.8 µg/mL |
| CC(C)NCC(O)COc1cccc2ccccc12 (centres unmarked) | – | Caco-2 | 5 µM, 2 h | Papp A→B | 18.4 ×10⁻⁶ cm/s |
| Cn1cncc1[C@@](N)(c1ccc(Cl)cc1)c1ccc2c(c1)c(-c1cccc(Cl)c1)cc(=O)n2C | – | beagle dog, plasma | oral, 10 mg/kg, single dose | bioavailability | 65% |
| CCn1cc(Cl)c2c(Cc3ccc(N4CCCCC4)nc3)n(C)nc2c1=O | nephelometry | aqueous buffer | 30 min, pH 6.5 | kinetic solubility | 40 to 80 µM (≈ 15.4 to 30.9 µg/mL) |
| Cn1cncc1[C@@](N)(c1ccc(Cl)cc1)c1ccc2c(c1)c(-c1cccc(Cl)c1)cc(=O)n2C | – | FaSSIF | pH 6.5, 37 °C | solubility | 14.1 µg/mL (≈ 28.8 µM) |
| Cc1c(C(=O)O)ccc2c3n(nc12)[C@@H]1[C@H](C3)N(CC2CC2)[C@@]2(C(=O)Nc3cc(Cl)ccc32)[C@H]1c1cccc(Cl)c1F | – | male dog, plasma | oral, 2 mg/kg | bioavailability | 109% |
| Cn1nc2c(=O)n(C3CC3)nc(C3CC3)c2c1Cc1ccc(C(F)(F)F)c(F)c1 | nephelometry | aqueous buffer | 30 min, pH 6.5 | kinetic solubility | 6.3 to 12.5 µM (≈ 2.56 to 5.08 µg/mL) |
| CCCCC(CC)CNC(=N)NC(=N)NCCCCCCNC(=N)NC(=N)NCC(CC)CCCC (centres unmarked) | – | Caco-2 | 5 µM, 2 h | Papp A→B | < 0.07 ×10⁻⁶ cm/s |
| CN1CCN(c2cnc3c(cc(C(=O)NCc4ccc(Cl)cc4)c(=O)n3CC(=O)N3CC(C)(F)C3)n2)C1=O | – | aqueous buffer | 24 h, pH 7.4, 37 °C | thermodynamic solubility | < 1.56 µM |
| CC[C@@](O)(c1ccc(C(F)(F)F)c(C#N)c1)c1c2ccn(C3CC3)c(=O)c2nn1C | nephelometry | aqueous buffer | 30 min, pH 6.5 | kinetic solubility | 20 to 40 µM (≈ 8.33 to 16.7 µg/mL) |
| CC1(F)CN(C(=O)Cn2c(=O)c(C(=O)NCc3ccc(Cl)cc3)cc3nc(N4CCNC4=O)cnc32)C1 | – | aqueous buffer | 24 h, pH 7.4, 37 °C | thermodynamic solubility | < 1.56 µM |
| CO[C@]1(C(=O)N[C@@H](C)c2ccc(-n3cc(F)cn3)nc2)CC[C@H](c2nc(C)cc(Nc3cc(C)[nH]n3)n2)CC1 | – | – | – | pKa | 6.71 |
